According to ChEMBL document CHEMBL1926569, “Novel (E)-1-(4-methyl-2-(alkylamino)thiazol-5-yl)-3-arylprop-2-en-1-ones as potent antimicrobial agents” (2011):
≈ marks a conversion by molar mass, not a printed value. Values belong to the molecule of their own block, whether it stands above or below them.

Assays:
[1] = tested on: Enterococcus faecalis; test: Antibacterial activity against Enterococcus faecalis isolated from human incubated for 24 hrs followed by serial sub-cultivation for 24 hrs by microdilution; type: functional
Method in brief: (§1)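 MBC: after the 24 h LB broth microdilution (1.0 × 10⁴ CFU per well, 160 rpm), wells were serially sub-cultured into fresh broth plates and incubated a further 24 h. MBC is the lowest concentration with no visible growth, taken as 99.5% killing of the original inoculum. Duplicate, repeated three times.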

[2] = tested on: Talaromyces funiculosus; test: Antifungal activity against Penicillium funiculosum ATCC 36839 incubated for 72 hrs followed by serial sub-cultivation for 72 hrs by serial dilution technique; type: functional; settings: ATCC 36839, 72 h
Method in brief: (§2)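 MFC: material from 72 h malt broth microdilution wells was serially sub-cultured into fresh broth plates and incubated a further 72 h at 28 °C. Fungicidal concentration is taken from growth after sub-culture. Duplicate, repeated three times.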

[3] = tested on: Enterococcus faecalis; test: Antibacterial activity against Enterococcus faecalis isolated from human after 24 hrs by microdilution method; type: functional
Method in brief: (§3)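 Broth microdilution in 96-well plates. Bacterial suspensions were adjusted in sterile saline to 1.0 × 10⁵ CFU/ml, prepared daily and kept at 4 °C. Compound was added to LB broth with 1.0 × 10⁴ CFU per well and shaken at 160 rpm for 24 h at […] (so in the source). MIC is the lowest concentration with no visible growth under a binocular microscope. OD655 was also read. Duplicate, repeated three times.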

[4] = tested on: Pseudomonas aeruginosa; test: Antibacterial activity against Pseudomonas aeruginosa ATCC 27853 incubated for 24 hrs followed by serial sub-cultivation for 24 hrs by microdilution; type: functional; settings: ATCC 27853, 24 h; method in brief: as §1
[5] = tested on: Aspergillus niger; test: Antifungal activity against Aspergillus niger ATCC 6275 after 72 hrs by serial dilution technique; type: functional; settings: ATCC 6275, 72 h
Method in brief: (§4)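 Modified microdilution in 96-well plates. Fungi were kept on malt agar at 4 °C. Spores were washed off in sterile 0.85% saline with 0.1% Tween 80. Compounds were dissolved at 1 mg/ml in 5% DMSO with 0.1% Tween 80 and added to malt broth with inoculum. Plates were shaken at 160 rpm for 72 h at 28 °C. Duplicate, repeated three times.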

[6] = tested on: Aspergillus fumigatus; test: Ratio of ketoconazole to compound for Aspergillus fumigatus isolated from human; type: functional
[7] = tested on: Aspergillus niger; test: Ratio of bifonazole to compound for Aspergillus niger ATCC 6275; type: functional
[8] = tested on: Micrococcus flavus; test: Antibacterial activity against Micrococcus flavus ATCC 10240 after 24 hrs by microdilution method; type: functional; settings: ATCC 10240, 24 h; method in brief: as §3
[9] = tested on: Aspergillus ochraceus; test: Antifungal activity against Aspergillus ochraceus after 72 hrs by serial dilution technique
[10] = tested on: Salmonella typhimurium; test: Antibacterial activity against Salmonella Typhimurium ATCC 13311 incubated for 24 hrs followed by serial sub-cultivation for 24 hrs by microdilution; type: functional, Salmonella enterica subsp. enterica serovar Typhimurium; settings: Salmonella enterica, ATCC 13311, 24 h; method in brief: as §1
[11] = tested on: Penicillium ochrochloron; test: Ratio of bifonazole to compound for Penicillium ochrochloron ATCC 9112; type: functional
[12] = tested on: Escherichia coli; test: Antibacterial activity against Escherichia coli ATCC 35210 incubated for 24 hrs followed by serial sub-cultivation for 24 hrs by microdilution; type: functional; settings: ATCC 35210, 24 h; method in brief: as §1
[13] = tested on: Salmonella typhimurium; test: Antibacterial activity against Salmonella Typhimurium ATCC 13311 after 24 hrs by microdilution method; type: functional, Salmonella enterica subsp. enterica serovar Typhimurium; settings: Salmonella enterica, ATCC 13311, 24 h; method in brief: as §3
[14] = tested on: Candida albicans; test: Antifungal activity against Candida albicans isolated from human incubated for 72 hrs followed by serial sub-cultivation for 72 hrs by serial dilution technique; type: functional; method in brief: as §2
[15] = tested on: Talaromyces funiculosus; test: Ratio of bifonazole to compound for Penicillium funiculosum ATCC 36839; type: functional
[16] = tested on: Aspergillus flavus; test: Antifungal activity against Aspergillus flavus ATCC 9643 incubated for 72 hrs followed by serial sub-cultivation for 72 hrs by serial dilution technique; type: functional; settings: ATCC 9643, 72 h; method in brief: as §2
[17] = tested on: Aspergillus ochraceus; test: Ratio of bifonazole to compound for Aspergillus ochraceus ATCC 12066; type: functional
[18] = tested on: Penicillium ochrochloron; test: Antifungal activity against Penicillium ochrochloron ATCC 9112 incubated for 72 hrs followed by serial sub-cultivation for 72 hrs by serial dilution technique; type: functional; settings: ATCC 9112, 72 h; method in brief: as §2
[19] = tested on: Micrococcus flavus; test: Antibacterial activity against Micrococcus flavus ATCC 10240 incubated for 24 hrs followed by serial sub-cultivation for 24 hrs by microdilution; type: functional; settings: ATCC 10240, 24 h; method in brief: as §1
[20] = tested on: Trichoderma viride; test: Antifungal activity against Trichoderma viride IAM 5061 incubated for 72 hrs followed by serial sub-cultivation for 72 hrs by serial dilution technique; type: functional; settings: IAM 5061, 72 h; method in brief: as §2
[21] = tested on: Penicillium ochrochloron; test: Ratio of ketoconazole to compound for Penicillium ochrochloron ATCC 9112; type: functional
[22] = tested on: Staphylococcus aureus; test: Antibacterial activity against Staphylococcus aureus ATCC 6538 incubated for 24 hrs followed by serial sub-cultivation for 24 hrs by microdilution method; type: functional; settings: ATCC 6538, 24 h; method in brief: as §1
[23] = tested on: Staphylococcus aureus; test: Antibacterial activity against Staphylococcus aureus ATCC 6538 after 24 hrs by microdilution method; type: functional; settings: ATCC 6538, 24 h; method in brief: as §3
[24] = tested on: Listeria monocytogenes; test: Antibacterial activity against Listeria monocytogenes NCTC 7973 after 24 hrs by microdilution method; type: functional; settings: NCTC 7973, 24 h; method in brief: as §3
[25] = tested on: Aspergillus ochraceus; test: Antifungal activity against Aspergillus ochraceus ATCC 12066 after 72 hrs by serial dilution technique; type: functional; settings: ATCC 12066, 72 h; method in brief: as §4
[26] = tested on: Trichoderma viride; test: Ratio of bifonazole to compound for Trichoderma viride IAM 5061; type: functional
[27] = tested on: Bacillus cereus; test: Antibacterial activity against clinical isolate of Bacillus cereus after 24 hrs by microdilution method; type: functional; method in brief: as §3
[28] = tested on: Listeria monocytogenes; test: Antibacterial activity against Listeria monocytogenes NCTC 7973 incubated for 24 hrs followed by serial sub-cultivation for 24 hrs by microdilution; type: functional; settings: NCTC 7973, 24 h; method in brief: as §1
[29] = tested on: Candida albicans; test: Ratio of ketoconazole to compound for Candida albicans isolated from human; type: functional
[30] = tested on: Pseudomonas aeruginosa; test: Antibacterial activity against Pseudomonas aeruginosa ATCC 27853 after 24 hrs by microdilution method; type: functional; settings: ATCC 27853, 24 h; method in brief: as §3
[31] = tested on: Escherichia coli; test: Antibacterial activity against Escherichia coli ATCC 35210 after 24 hrs by microdilution method; type: functional; settings: ATCC 35210, 24 h; method in brief: as §3
[32] = tested on: Candida albicans; test: Ratio of bifonazole to compound for Candida albicans isolated from human; type: functional
[33] = tested on: Aspergillus ochraceus; test: Antifungal activity against Aspergillus ochraceus ATCC 12066 incubated for 72 hrs followed by serial sub-cultivation for 72 hrs by serial dilution technique; type: functional; settings: ATCC 12066, 72 h; method in brief: as §2
[34] = tested on: Aspergillus ochraceus; test: Ratio of ketoconazole to compound for Aspergillus ochraceus ATCC 12066; type: functional
[35] = tested on: Penicillium ochrochloron; test: Antifungal activity against Penicillium ochrochloron ATCC 9112 after 72 hrs by serial dilution technique; type: functional; settings: ATCC 9112, 72 h; method in brief: as §4
[36] = tested on: Pseudomonas aeruginosa; test: Ratio of ampicillin MIC to compound MIC for Pseudomonas aeruginosa ATCC 27853; type: functional
[37] = tested on: Bacillus cereus; test: Antibacterial activity against clinical isolate of Bacillus cereus incubated for 24 hrs followed by serial sub-cultivation for 24 hrs by microdilution; type: functional; method in brief: as §1
[38] = tested on: Aspergillus flavus; test: Antifungal activity against Aspergillus flavus ATCC 9643 after 72 hrs by serial dilution technique; type: functional; settings: ATCC 9643, 72 h; method in brief: as §4
[39] = tested on: Trichoderma viride; test: Antifungal activity against Trichoderma viride IAM 5061 after 72 hrs by serial dilution technique; type: functional; settings: IAM 5061, 72 h; method in brief: as §4
[40] = tested on: Talaromyces funiculosus; test: Antifungal activity against Penicillium funiculosum ATCC 36839 after 72 hrs by serial dilution technique; type: functional; settings: ATCC 36839, 72 h; method in brief: as §4
[41] = tested on: Aspergillus niger; test: Antifungal activity against Aspergillus niger ATCC 6275 incubated for 72 hrs followed by serial sub-cultivation for 72 hrs by serial dilution technique; type: functional; settings: ATCC 6275, 72 h; method in brief: as §2
[42] = tested on: Aspergillus fumigatus; test: Antifungal activity against Aspergillus fumigatus isolated from human incubated for 72 hrs followed by serial sub-cultivation for 72 hrs by serial dilution technique; type: functional; method in brief: as §2
[43] = tested on: Candida albicans; test: Antifungal activity against Candida albicans isolated from human after 72 hrs by serial dilution technique; type: functional; method in brief: as §4

MIC [3]: 81.7 µM (≈ 25.1 µg/mL)
MIC [5]: 65.3 µM (≈ 20 µg/mL)
MIC [8]: 65.3 µM (≈ 20 µg/mL)
MIC [9]: 49 µM (≈ 15 µg/mL)
MIC [13]: 49 µM (≈ 15 µg/mL)
MIC [23]: 98 µM (≈ 30.1 µg/mL)
MIC [24]: 98 µM (≈ 30.1 µg/mL)
MIC [25]: 65.3 µM (≈ 20 µg/mL)
MIC [27]: 81.7 µM (≈ 25.1 µg/mL)
MIC [30]: 65.3 µM (≈ 20 µg/mL)
MIC [31]: 65.3 µM (≈ 20 µg/mL)
MIC [35]: 65.3 µM (≈ 20 µg/mL)
MIC [38]: 65.3 µM (≈ 20 µg/mL)
MIC [39]: 32.7 µM (≈ 10 µg/mL)
MIC [40]: 32.7 µM (≈ 10 µg/mL)
MIC [43]: 32.7 µM (≈ 10 µg/mL)
SMILES: CCNc1nc(C)c(C(=O)/C=C/c2ccc(Cl)cc2)s1
MBC [1]: 81.7 µM (≈ 25.1 µg/mL)
MFC [2]: 65.3 µM (≈ 20 µg/mL)
MBC [4]: 98 µM (≈ 30.1 µg/mL)
Ratio [6]: 10
Ratio [7]: 10
MBC [10]: 49 µM (≈ 15 µg/mL)
Ratio [11]: 10
MBC [12]: 98 µM (≈ 30.1 µg/mL)
MFC [14]: 65.3 µM (≈ 20 µg/mL)
Ratio [15]: 10
MFC [16]: 81.7 µM (≈ 25.1 µg/mL)
Ratio [17]: 10
MFC [18]: 81.7 µM (≈ 25.1 µg/mL)
MBC [19]: 81.7 µM (≈ 25.1 µg/mL)
MFC [20]: 65.3 µM (≈ 20 µg/mL)
Ratio [21]: 10
MBC [22]: 98 µM (≈ 30.1 µg/mL)
Ratio [26]: 10
MBC [28]: 98 µM (≈ 30.1 µg/mL)
Ratio [29]: 10
Ratio [32]: 10
MFC [33]: 81.7 µM (≈ 25.1 µg/mL)
Ratio [34]: 10
Ratio [36]: 10
MBC [37]: 81.7 µM (≈ 25.1 µg/mL)
MFC [41]: 81.7 µM (≈ 25.1 µg/mL)
MFC [42]: 65.3 µM (≈ 20 µg/mL)

MIC [3]: 49.1 µM (≈ 15.1 µg/mL)
MIC [5]: 65.3 µM (≈ 20 µg/mL)
MIC [8]: 32.7 µM (≈ 10 µg/mL)
MIC [9]: 32.7 µM (≈ 10 µg/mL)
MIC [13]: 49.1 µM (≈ 15.1 µg/mL)
MIC [23]: 98 µM (≈ 30.1 µg/mL)
MIC [24]: 98 µM (≈ 30.1 µg/mL)
MIC [25]: 65.3 µM (≈ 20 µg/mL)
MIC [27]: 49.1 µM (≈ 15.1 µg/mL)
MIC [30]: 65.3 µM (≈ 20 µg/mL)
MIC [31]: 49.1 µM (≈ 15.1 µg/mL)
MIC [35]: 65.3 µM (≈ 20 µg/mL)
MIC [38]: 65.3 µM (≈ 20 µg/mL)
MIC [39]: 32.7 µM (≈ 10 µg/mL)
MIC [40]: 32.7 µM (≈ 10 µg/mL)
MIC [43]: 32.7 µM (≈ 10 µg/mL)
SMILES: CCNc1nc(C)c(C(=O)/C=C/c2cccc(Cl)c2)s1
MBC [1]: 65.3 µM (≈ 20 µg/mL)
MFC [2]: 65.3 µM (≈ 20 µg/mL)
MBC [4]: 81.7 µM (≈ 25.1 µg/mL)
Ratio [6]: 10
Ratio [7]: 10
MBC [10]: 65.3 µM (≈ 20 µg/mL)
Ratio [11]: 10
MBC [12]: 65.3 µM (≈ 20 µg/mL)
MFC [14]: 65.3 µM (≈ 20 µg/mL)
Ratio [15]: 10
MFC [16]: 81.7 µM (≈ 25.1 µg/mL)
Ratio [17]: 10
MFC [18]: 81.7 µM (≈ 25.1 µg/mL)
MBC [19]: 81.7 µM (≈ 25.1 µg/mL)
MFC [20]: 65.3 µM (≈ 20 µg/mL)
Ratio [21]: 10
MBC [22]: 98 µM (≈ 30.1 µg/mL)
Ratio [26]: 10
MBC [28]: 114 µM (≈ 35.1 µg/mL)
Ratio [29]: 10
Ratio [32]: 10
MFC [33]: 81.7 µM (≈ 25.1 µg/mL)
Ratio [34]: 10
Ratio [36]: 10
MBC [37]: 65.3 µM (≈ 20 µg/mL)
MFC [41]: 81.7 µM (≈ 25.1 µg/mL)
MFC [42]: 65.3 µM (≈ 20 µg/mL)
